Most compounds without a hit are left out; they make up all but 3.7% or so of the library.
KCNK3 inh = human KCNK3 channel inhibition, primary screen | O14649 | CHO-KCNK3 thallium flux, FluxOR fluorescence; hits give low values | B-score at 10 µM | 340,000 tested, 0.84% active;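 active = B-score under library mean minus 4 SD, starting fluorescence ratio at most library mean plus 5 SD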;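 also: more negative B-score means stronger inhibition of thallium flux through KCNK3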
KCNQ1 inh = human KCNQ1 channel inhibition; P51787; CHO-K1 KCNQ1, FluxOR thallium flux fluorescence; hits give high values; B-score at 10 µM; 310,000 tested, 1.3% active; AID 2642;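 active = compounds whose thallium flux B-score, printed positive for inhibition, exceeds three library SD while starting fluorescence stays within three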;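 also: channel opened by potassium depolarization with thallium stimulus after 20 min compound exposure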
Target sequence (P51787 whole entry, looked up): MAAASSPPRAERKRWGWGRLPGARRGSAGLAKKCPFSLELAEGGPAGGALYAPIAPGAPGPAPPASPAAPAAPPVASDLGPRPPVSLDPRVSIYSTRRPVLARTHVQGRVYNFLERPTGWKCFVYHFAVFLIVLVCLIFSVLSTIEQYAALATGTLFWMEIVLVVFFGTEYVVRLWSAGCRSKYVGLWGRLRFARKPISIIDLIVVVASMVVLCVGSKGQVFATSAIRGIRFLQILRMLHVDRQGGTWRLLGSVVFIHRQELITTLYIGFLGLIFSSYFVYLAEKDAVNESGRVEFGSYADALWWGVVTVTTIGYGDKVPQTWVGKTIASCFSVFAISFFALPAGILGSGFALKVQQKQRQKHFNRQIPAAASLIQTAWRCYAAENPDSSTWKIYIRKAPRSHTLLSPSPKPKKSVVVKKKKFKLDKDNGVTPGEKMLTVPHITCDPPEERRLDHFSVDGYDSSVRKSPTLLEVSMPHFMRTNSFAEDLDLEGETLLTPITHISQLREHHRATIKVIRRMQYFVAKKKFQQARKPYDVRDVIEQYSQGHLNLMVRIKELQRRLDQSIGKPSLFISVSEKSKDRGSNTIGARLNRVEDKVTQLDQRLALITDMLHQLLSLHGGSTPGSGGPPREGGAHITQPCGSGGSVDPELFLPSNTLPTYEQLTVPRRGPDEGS
KCNQ1 pot = potentiators or activators of human KCNQ1 potassium channel; P51787; 310,000 tested, 0.35% active; AID 2648; CHO-K1 KCNQ1, thallium flux FluxOR fluorescence; hits give high values; B-score at 10 µM;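 active = fluorescence ratio B-score, a plate-corrected score, at least three library SD, with initial intensity B-score within 5 SD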
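Schedule – 37 °C overnight plating, 90-min dark dye load, 20-min compound pretreatment · System – stable KCNQ1 CHO-K1 line · Probe or stimulus – thallium- and potassium-containing depolarizing buffer · Measured by – kinetic FluxOR fluorescence, 10 s baseline plus 110 s post-stimulus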
hERG protect = shields human hERG channel from block by proarrhythmic agents | CHO-hERG, FluxOR thallium flux, dofetilide IC70 present | AID 1511 | 310,000 tested, 0.51% active | activation (rescue from dofetilide block), less the hit threshold, % at 10 µM;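 active = activation above the mean of controls blocked by dofetilide plus 5 SD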;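 also: thallium influx through hERG after potassium depolarization seen as dye fluorescence rise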
KCNK9 block = inhibitors of human KCNK9 two-pore domain potassium channel; 310,000 tested, 1.2% active; HEK293 KCNK9, FluxOR thallium flux fluorescence; hits give low values; B-score at 10 µM; AID 488922; Q9NPC2;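 active = ratio B-score over 3 SD below the library mean, with starting fluorescence within 5 SD of its mean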;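 also: negative B-score means less thallium flux so channel inhibition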
Kir21 inh = inhibitors of mouse Kir2.1 inward-rectifier potassium channel; P35561; HEK293-Kir2.1, FluxOR thallium flux fluorescence; hits give low values; B-score at 10 µM; 310,000 tested, 0.85% active;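 active = fluorescence ratio B-score at or below minus 3 SD of library scores, with starting-brightness B-score within 2 SD, cut at about -4.2 in these data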;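 also: channel flux triggered by added potassium and thallium sulfate stimulus; B-score of peak minus minimum fluorescence over baseline after thallium stimulus; more negative B-score means stronger Kir2.1 block with less thallium influx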
KCNQ1 inh valid = reconfirmed blocker of the human KCNQ1 potassium channel. AID 588353. shares compounds with KCNQ1 inh. inhibition, % at 10 µM. KCNQ1 cell line, FluxOR thallium flux fluorescence. 1,600 tested, 93% active;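 active = primary screen active, with duplicate mean exceeding buffer control mean plus 3 SD of buffer wells, cut at about 28% in these data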;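 also: 0% = buffer control ratio and 100% = XE991 inhibitor control ratio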
CHO Tl flux = activity in parental CHO cells lacking KCNQ1. shares compounds with KCNQ1 inh. parental CHO-K1, FluxOR thallium flux fluorescence ratio; hits give low values; zero means no signal rise above baseline. fluorescence ratio (Tl flux) at 10 µM. 1,600 tested, 21% active. AID 588366;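 active = mean of duplicate thallium-flux fluorescence ratios in parental host cells more than 5 SD below the buffer control mean, cut at about 0.38 in these data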;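 also: ratio is peak minus minimum fluorescence divided by baseline fluorescence; actives read low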
KCNQ1 APC inh = blocks human KCNQ1 current in automated patch clamp. shares compounds with KCNQ1 inh. AID 624120. calls only at 10 µM. KCNQ1-CHO cells. 490 tested, 20% active;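 active = KCNQ1 current drop exceeding 3 SD of negative control wells, seen in both duplicate runs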;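 also: steady state current during a 2 s step from -80 to +40 mV; negative values mean current inhibition and positive values mean potentiation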
KCNQ2 inh = KCNQ1 inhibitor that also blocks rat KCNQ2 channel. shares compounds with KCNQ1 inh. KCNQ2 cells, FluxOR thallium flux fluorescence. inhibition, % at 10 µM. 1,600 tested, 71% active. AID 651746;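 active = mean percent inhibition of the KCNQ2 thallium signal more than 5 SD above the buffer-only control wells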;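 also: KCNQ2 expressed in CHO cells; 0% = buffer control wells and 100% = XE-991 inhibitor control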
KCNQ1 KCNE1 spec = selectivity of KCNQ1 inhibitors: inhibition of human KCNQ1/KCNE1 channel | shares compounds with KCNQ1 inh | KCNQ1/KCNE1 cells, FluxOR thallium flux fluorescence | inhibition, % at 10 µM | 1,600 tested, 77% active;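 active = mean percent inhibition of duplicate wells above the buffer-only control mean plus 3 SD of those controls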;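 also: 0% = buffer only wells and 100% = XE-991 inhibitor control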
KCNK9 inh conf = human KCNK9 inhibitor confirmation. shares compounds with KCNK9 block. HEK293 KCNK9 cells, FluxOR thallium flux fluorescence. inhibition, % at 10 µM. 4,900 tested, 43% active. AID 492992;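 active = thallium signal inhibited by more than 5 SD of the compound-free buffer control wells, on both duplicate plates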;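 also: 0% = assay buffer control wells without compound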
Kir21 sel = mouse Kir2.1 off-target activity of KCNK9 modulators; Kir2.1 cells, FluxOR thallium flux fluorescence; 4,900 tested, 4% active; shares compounds with KCNK9 block; inhibition, % at 10 µM;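 active = thallium signal drop more than 5 SD beyond the mean of the no-compound control wells, seen in both duplicate plates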;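 also: signal is fluorescence rise after thallium addition divided by baseline fluorescence; plate controls were assay buffer only for no effect and full block by chlorpromazine control for full effect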
KCNK9 uninduced = second check of KCNK9 modulator effects in non-induced HEK293 cells; FluxOR thallium flux; inhibition, % at 10 µM; 4,900 tested, 40% active; shares compounds with KCNK9 block;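 active = thallium signal drop beyond 5 SD of the untreated control mean, on both duplicate plates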;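 also: plate controls were buffer only IC0 wells for no effect and SID17386958 at its maximal inhibitory level for full effect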
KCNK3 inh conf = human KCNK3 channel inhibition, confirmation assay; shares compounds with KCNK3 inh; CHO-KCNK3 thallium flux, FluxOR fluorescence; 0% buffer, 100% carvedilol maximal block; ratio percent of control, % at 10 µM; 2,400 tested, 99% active; AID 651638;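 active = ratio percent of control, averaged over triplicates, above buffer control mean plus 5 SD, cut at about 64% in these data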;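 also: ratio is the fluorescence rise from min to max over baseline after thallium stimulus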
KCNK3 noninduced = counter-screen for KCNK3 inhibitors: effect in non-induced cells. non-induced KCNK3 parental cells, FluxOR thallium flux; hits give low values. thallium flux ratio (lower = more inhibition) at 10 µM. AID 651747. shares compounds with KCNK3 inh. 2,400 tested, 40% active;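 active = thallium flux ratio, averaged over three wells, more than 5 SD below the buffer control mean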;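 also: host cells are CHO cells without KCNK3 induction; ratio is peak minus trough fluorescence over baseline then normalized to buffer controls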
Starred values were filed as active, the others as inactive; i = inactive; nt = no result shown; + = active, no number.

SMILES	KCNK3 inh	KCNQ1 inh	KCNQ1 pot	hERG protect	KCNK9 block	Kir21 inh	KCNQ1 inh valid	CHO Tl flux	KCNQ2 inh	KCNQ1 KCNE1 spec	KCNK3 inh conf	KCNK3 noninduced	others
Cc1ccc(N2CCN(C(=O)c3cc(COc4c(C)cccc4C)on3)CC2)c(C)c1	i	7*	i	-20	i	1.2	86*	0.39	113%*	108%*	nt	nt	KCNK9 inh conf=i;Kir21 sel=i;KCNK9 uninduced=i
CCOC(=O)CNC(=O)CN1CCCN(S(=O)(=O)c2ccc(Br)s2)CC1	i	nt	nt	nt	nt	nt	nt	nt	nt	nt	nt	nt
COc1ccccc1C/C(N)=N/OC(=O)COc1cccc(C)c1	i	i	i	-9	i	1.9	nt	nt	nt	nt	nt	nt	KCNK9 inh conf=i;Kir21 sel=i;KCNK9 uninduced=i
O=S(=O)(Nc1ccccc1O)c1ccc(-c2ccccc2)cc1	-11*	15*	i	-11	i	-2.2	136*	0.39	94%*	76%*	120*	i	KCNQ1 APC inh=i
Cc1ccccc1OCCCC(=O)Nc1nncs1	i	i	i	-1	i	-0.12	nt	nt	nt	nt	nt	nt
O=C(C[C@@H]1C/C=C\C[C@@H](Cc2ccc(F)cc2)C(=O)OC[C@@H]2CCCN2C1=O)NCCO	i	nt	nt	nt	nt	nt	nt	nt	nt	nt	nt	nt
CCOc1ccc(OCC)c(NC(=O)Nc2ccc3c(c2)N(C)C(=O)CS3)c1	-16*	14*	i	-9	i	-0.02	82*	0.47	90%*	152%*	119*	i
COc1cccc(C2=NN(C(=O)c3ccco3)C(O)(C(F)(F)F)C2)c1 (stereo not drawn)	i	i	i	-15	i	0.61	nt	nt	nt	nt	nt	nt
COc1cccc(NC(=O)Nc2ccc(C(C)(C)C)cc2)c1	-13*	13*	i	-30	i	-0.77	152*	0.35*	109%*	+	134*	0.13*
Cc1sc(NC(=O)c2cc(-c3ccccc3)nc3ccccc23)c(C(N)=O)c1C	i	6*	i	-6	i	-3.1	97*	0.46	100%*	140%*	nt	nt	KCNQ1 APC inh=i
Cc1sc2nc(-c3cccnc3)nc(Cl)c2c1-c1ccccc1	i	i	i	-7	i	0.49	nt	nt	nt	nt	nt	nt	KCNK9 inh conf=i;Kir21 sel=i;KCNK9 uninduced=i
Cc1ccn2cc(-c3cccc(NC(=O)c4cccs4)c3)nc2c1	-11*	8*	i	-24	i	-0.61	58*	0.44	i	82%*	96*	i
CC(C)Cc1cc(C(=O)N2CCCC(C(=O)c3cc(F)ccc3F)C2)no1 (stereo not drawn)	i	i	i	-5	i	0.3	nt	nt	nt	nt	nt	nt	KCNK9 inh conf=i;Kir21 sel=i;KCNK9 uninduced=i
N#Cc1c(-c2ccccc2)cc(-c2ccccc2)nc1SCCC(=O)O	i	i	i	-3	i	1.4	nt	nt	nt	nt	nt	nt
CCN(CC)C(=O)c1oc2ccc(S(=O)(=O)N3CC(C)CC(C)C3)cc2c1C (stereo not drawn)	i	i	i	-14	i	-0.6	nt	nt	nt	nt	nt	nt	KCNK9 inh conf=i;Kir21 sel=i;KCNK9 uninduced=i
CCOC(=O)c1cc2c(ccn2C)n1Cc1ccc(Cl)cc1	-9.7*	6*	i	-20	-11*	0.25	110*	0.37*	68%*	116%*	136*	0.13*	KCNK9 inh conf=42%*;Kir21 sel=i;KCNK9 uninduced=37%*
O=C(Nc1ccccc1)c1ccc(-c2ccc(Br)cc2)o1	i	i	i	-5	i	0.03	nt	nt	nt	nt	nt	nt
CCS(=O)(=O)c1ncc(Cl)c(C(=O)Nc2ccc(S(=O)(=O)N3CCC(C)CC3)cc2)n1	-8.8*	6*	i	-25	-7*	-1.1	0	0.43	i	70%*	124*	0.12*
CCOC(=O)c1sc2nc(CC(=O)OC)nc(NCc3ccc(F)cc3)c2c1C	i	i	i	-8	i	0.38	nt	nt	nt	nt	nt	nt
COc1ccc(NC(=O)CSc2nc3ccccc3nc2N2CCCC2)cc1	i	i	i	-5	i	0.23	nt	nt	nt	nt	nt	nt	KCNK9 inh conf=i;Kir21 sel=i;KCNK9 uninduced=i
S=C1NCCNC(=S)NCCOCCOCCOCCN1	i	i	i	-16	i	0.04	nt	nt	nt	nt	nt	nt
CCN(CC)c1ccc(/C=C/C(=O)c2cccnc2)cc1	i	i	i	-11	i	-1.2	nt	nt	nt	nt	nt	nt
CCCCNC(=S)N1CCn2cccc2C1c1ccc(F)cc1 (stereo not drawn)	-9.7*	6*	i	-23	-14*	0.33	92*	0.42	81%*	70%*	134*	0.15*	KCNQ1 APC inh=i;KCNK9 inh conf=56%*;Kir21 sel=i;KCNK9 uninduced=41%*
COc1cccc(NC(=O)Nc2ccc3c(c2)N(C)C(=O)CS3)c1	-11*	6*	i	-28	i	-0.19	114*	0.36*	114%*	+	119*	i
O=C(Cn1cc(COc2c(F)c(F)c(Br)c(F)c2F)nn1)c1ccc(O)cc1	i	nt	nt	nt	nt	nt	nt	nt	nt	nt	nt	nt
O=C(N/N=C/c1ccccc1)c1ccc(OCc2ccccc2)cc1	i	i	i	-17	i	1.4	nt	nt	nt	nt	nt	nt
